OXTR ag = human OXTR agonists, primary screen, fluorescence, CHO-OTR cells, Fluo-8 calcium. Oxytocin receptor (Homo sapiens), P30559. Fluo-8 calcium fluorescence; normalized: DMSO 0%, oxytocin 100%. activation, % at 3 µM. 320,000 compounds, 0.32% hits. AID 2435, 2010;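 active = activation above the mean of all tested compounds plus 3 SD, cutoff set per screening run, cut at about 20% in these data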;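 note: peak over basal fluorescence ratio from a 100 s FLIPR kinetic read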
zfTRPN1 agonist = zebrafish TRPN1 channel agonists, primary screen, cell-based, HEK293, calcium fluorescence. transient receptor potential cation channel N1 (TRPN1/NompC), Danio rerio. activation, % at 3 µM. 220,000 compounds, 0.18% hits. HEK293 zebrafish TRPN1-YFP, Fluo-8 calcium fluorescence; 100% = response to 87 µM carbachol;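 active = activation above its plate's cutoff, the mean activation of test wells on that plate plus 3 SD, cut at about 19% in these data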;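 note: 0% = DMSO alone and 100% = 87 µM carbachol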
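Control set: carbachol 87 µM as high control, DMSO as low control; system: HEK293 stable line with zebrafish TRPN1-YFP; read-out: % activation versus carbachol response; detection: intracellular calcium fluorescence with Fluo-8; doses: single test compound dose, 3 µM nominal, 0.3% DMSO; schedule: dye 1 h 37 °C plus 30 min RT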
V1R ag counter = agonists of human V1a receptor, primary screen, counter-screen for OXTR agonist project, fluorescence, CHO-V1R cells; AID 2797, 2010; Vasopressin V1a receptor (Homo sapiens), P37288; Fluo-8 calcium fluorescence, agonist mode; 0% DMSO, 100% 3 nM vasopressin; 320,000 compounds, 0.25% hits; activation, % at 3 µM;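 active = activation above the mean activation of all tested compounds plus 3 SD, per screening run, cut at about 20% in these data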;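 note: signal is peak over basal fluorescence ratio across a 100 second FLIPR read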
Target sequence (P37288 whole entry, looked up): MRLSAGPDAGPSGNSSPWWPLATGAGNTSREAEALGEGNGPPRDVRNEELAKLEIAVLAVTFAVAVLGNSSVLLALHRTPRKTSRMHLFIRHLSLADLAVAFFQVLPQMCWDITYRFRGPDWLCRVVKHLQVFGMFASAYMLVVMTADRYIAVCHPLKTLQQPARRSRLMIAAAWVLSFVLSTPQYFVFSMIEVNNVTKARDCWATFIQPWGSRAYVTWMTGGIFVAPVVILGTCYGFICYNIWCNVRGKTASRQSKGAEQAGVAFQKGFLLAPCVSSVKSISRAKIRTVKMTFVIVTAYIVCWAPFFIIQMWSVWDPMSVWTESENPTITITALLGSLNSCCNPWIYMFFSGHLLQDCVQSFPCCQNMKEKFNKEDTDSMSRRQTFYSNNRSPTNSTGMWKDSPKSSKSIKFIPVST
OXTR potentiator = human OXTR potentiators, primary screen, fluorescence, CHO-OTR cells, Fluo-8 calcium. Fluo-8 calcium fluorescence, potentiator mode; 0% = oxytocin EC15, 100% = EC100. activation, % at 3 µM. 320,000 compounds, 0.061% hits. AID 2445, 2010;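 active = activation above that plate's cutoff, the mean activation of tested compounds plus 3 SD, cut at about 6.6% in these data, passing the limit was not always enough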;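 note: 100% uses oxytocin at 75 nM as the full agonist control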
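Measured by – Fluo-8 calcium dye fluorescence · Test system – human OTR in CHO cells · Dosing – one concentration, 3.0 µM compound · Controls – EC15 oxytocin alone as 0%, 75 nM oxytocin as 100% · Evaluation – normalized max/min fluorescence ratio, % activation · Timing – 6 min pre-incubation, 100 s read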
TRPML3 agonist = human TRPML3 channel agonists, primary screen, cell-based, HEK293 TRPML3-YFP, Fluo-8 calcium fluorescence, 3 µM; activation, % at 3 µM; Mucolipin-3 (Homo sapiens), Q8TDD5; 220,000 compounds, 0.29% hits; 100% = the carbachol control signal;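 active = activation above its plate's cutoff, the mean activation of the plate's test wells plus 3 SD, cut at about 12% in these data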;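 note: 0% = DMSO only wells and 100% = carbachol wells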
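Test system – HEK293 line with stable expression of human TRPML3-YFP channel · Control set – carbachol 87 µM final as high control (100%), DMSO as low control (0%) · Signal – Fluo-8 calcium dye fluorescence, ex 470-495, em 515-575 nm · Incubation – 1-h 37 °C dye load, 5-s basal, 120-s post-compound reads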
* hit, by the source's call; . = no result shown. Sampled rows, rich in hits. Any-hit rate of the full collection: about 0.59%.

SMILES | OXTR ag | zfTRPN1 agonist | V1R ag counter | OXTR potentiator | TRPML3 agonist
CCOC(=O)C(NC(=O)c1ccccc1)=C(C)C | -1 | 0 | 0 | -4 | 1
Cc1cc(C)nc(/N=C(\N)Nc2ccc(SC(F)F)cc2)n1 | 32* | 36* | 28* | -10 | 17*
CN1C2CCC1/C(=C/c1cccn1C)C(=O)/C2=C\c1cccn1C | 45* | 5 | 45* | -13 | 4
CCOC(=O)CN1C(=O)S/C(=C/C=C/c2ccc(N(C)C)cc2)C1=O | 26* | 6 | 28* | -17 | 6
Cc1ccc(CC(=O)NCCc2ccc(S(N)(=O)=O)cc2)cc1 | 0 | . | 0 | -8 | .
O=C(Nc1ncc(S(=O)(=O)c2ccc([N+](=O)[O-])cc2)s1)c1ccccc1F | 33* | 6 | 41* | -8 | 4
CCOC(=O)C1CN(S(=O)(=O)c2ccccc2)CCN1S(=O)(=O)c1ccccc1 (stereo not drawn) | -1 | 0 | 0 | -6 | 2
CCN(CC)c1ccc(/C=C/c2nc3ccccc3s2)cc1 | 7 | 4 | 6 | -12 | 3
C/C(=N\NC(=O)c1ccccc1O)C1CC1 | 1 | . | 1 | -6 | .
CCCOc1ccc(C(=O)NNC(=S)NC(=O)c2ccccc2)cc1 | 101* | . | 115* | -27 | .
C#CCOCCOCCOCCNc1nc(N2CCN(C(=O)CCCCCCCCCCNC(=O)[C@H](CCCCN)n3cc(CCO)nn3)CC2)nc(N2CCN(C(=O)CCCCCCCCCCNC(=O)[C@@H]([C@H](C)O)n3cc(C)nn3)CC2)n1 | 1 | . | 12 | -8 | .
N#CC1=C(N)Oc2cc(O)c(Cl)cc2C1c1ccccc1F (stereo not drawn) | 25* | . | 18 | -12 | .
CCN(CC)c1ccc2cc(-c3nnc(-c4ccncc4)o3)c(=O)oc2c1 | . | 47* | . | . | 27*
CCOC(=O)/C(=C/C=C1\Sc2cc(OCC)c(OCC)cc2N1CC)C(C)=O | 248* | 46* | 289* | -16 | 30*
CCOc1ccc(-c2noc(CCCC(=O)NCC3CCCO3)n2)cc1OC (stereo not drawn) | 0 | . | 0 | -3 | .
O=C(NC(=S)Nc1ccccc1N1CCCCC1)c1ccc(-c2cccc([N+](=O)[O-])c2)o1 | -1 | 1 | 0 | -1 | 0
CC(Oc1ccc(Cl)cc1)C(=O)Nc1ccc(S(=O)(=O)N2CCOCC2)cc1 (stereo not drawn) | 30* | . | 28* | -16 | .
CCOC(=O)/C(=C/C=C1\Sc2cc(C)c(C)cc2N1CC)C(C)=O | . | 31* | . | . | 21*
CCNc1ccc2noc3c2c1C(=O)c1ccccc1-3 | 110* | 2 | 78* | -11 | 3
CC(C)N(Cc1nc(-c2ccccc2)no1)S(=O)(=O)c1ccccc1 | -2 | -1 | 1 | -4 | 25*
COc1cccc(CNCCc2c[nH]c3ccccc23)c1OCc1ccc(F)cc1 | 18 | 2 | 8 | -26 | 1
Cc1ccc(S(=O)(=O)N2CCC(C(=O)NCCCN3CCOCC3)CC2)cc1C | 1 | . | 3 | -3 | .
CCN1/C(=C/C=C/c2oc3ccc(-c4ccccc4)cc3[n+]2CC)Oc2ccc(-c3ccccc3)cc21 | 662* | 777* | 761* | -10 | 326*
COc1ccc2oc(C(=O)NCCc3ccccc3)c(C)c2c1 | -2 | . | -1 | 4 | .
COc1ccccc1-n1nnnc1SCC(=O)NCC1(N2CCOCC2)CCCCC1 | 0 | . | 0 | -8 | .
SMILES | OXTR ag | zfTRPN1 agonist | V1R ag counter | OXTR potentiator | TRPML3 agonist
CCCOc1ccc(C(=O)NNC(=S)NC(=O)c2ccco2)cc1 | 95* | 44* | 98* | -21 | 41*
COC(=O)c1cccc(NC(=O)Nc2ccc(Cl)cc2)c1 | 14 | 21* | 14 | -20 | 7
COc1ccccc1C1/C(=C(\O)c2ccc3c(c2)OCCO3)C(=O)C(=O)N1CCCn1ccnc1 (stereo not drawn) | 0 | . | 1 | 3 | .
CCN1CCN(S(=O)(=O)c2ccc(C)c([N+](=O)[O-])c2)CC1 | 0 | 1 | 0 | -6 | 0
COc1cc(C(=O)NCc2nnc(SCC(=O)NC3CCCC3)o2)cc(OC)c1OC | 0 | . | 1 | -4 | .
CC(C)[C@H](NC(=O)c1ccc(F)cc1)C(=O)N(C)Cc1cccs1 | -1 | . | -1 | -8 | .
CCCCCCCCCCCCCCCCn1cc[n+](C)c1 | 25* | 1 | 35* | -20 | 0
CCOc1ccc2noc3c2c1C(=O)c1ccccc1-3 | 59* | 4 | 75* | -14 | 4
COc1ccc(/C(N)=N/OC(=O)CN(C)S(=O)(=O)c2ccc(C)cc2)cc1 | . | -1 | . | . | 84*
O=C(CCC(=O)N(CC(=O)NC1CCCC1)c1ccc(F)cc1)Nc1nccs1 | 1 | . | 0 | 1 | .
COc1cc(/C=C/C(=O)c2ccc3c(c2)OCO3)cc(Cl)c1O | 70* | . | 98* | -16 | .
N=c1c2c(-c3ccccc3)c(-c3ccccc3)n(Cc3ccco3)c2ncn1Cc1ccccc1 | 21* | 0 | 23* | -19 | 1
CN(C)/C=C/C1=C([N+](=O)[O-])C(c2cccc([N+](=O)[O-])c2)NC(=O)N1 (stereo not drawn) | 0 | 1 | 0 | -16 | 2
N#C/C(=C(/O)c1ccc([N+](=O)[O-])cc1)c1nc2ccccc2[nH]1 | 3 | 2 | 1 | -9 | 2
CC1CN(CC(=O)Nc2nc(-c3ccc(Cl)cc3)cs2)CC(C)O1 (stereo not drawn) | -2 | . | 3 | -10 | .
COc1ccc(CNC[C@@H](CCCCN(C)Cc2ccc(OC)cc2)N2C[C@H](c3ccccc3)N(CCc3ccc(Cl)c(Cl)c3)C(=O)C2=O)cc1 | 29* | 1 | 58* | -16 | 1
N#C/C(=C(/O)C(Cl)(Cl)Cl)c1nc2ccccc2[nH]1 | 15 | 20* | 13 | -8 | 5
CN(Cc1cccs1)C(=O)CCCc1c[nH]c2ccccc12 | 2 | 32* | 2 | -7 | 32*
O=C1CCC/C(=N/NC(=O)c2sc3ccccc3c2Cl)C1 | 12 | 10 | 32* | -7 | 6
Cc1cc(C)c(S(N)(=O)=O)c(C)c1N(C)S(=O)(=O)c1ccc(Cl)cc1 | 1 | . | 3 | 3 | .
CCCCOc1ccc(C(=O)OCC(=O)Nc2cc(C)on2)cc1 | 2 | 94* | 0 | -25 | 88*
COc1ccc(S(=O)(=O)N2CCC(C)CC2)cc1OC | 0 | . | 0 | -1 | .
OC(CNCCc1ccc(C(F)(F)F)cc1)COC(c1ccccc1)c1ccccc1 (stereo not drawn) | 27* | . | 35* | -15 | .
COc1ccc(N/N=C(\C#N)C(=N)SCc2ccccc2)cc1 | . | 19* | . | . | 15*

Compound activity deposited in PubChem by The Scripps Research Institute Molecular Screening Center.
